From PubChem BioAssay AID2830 (NMMLSC, 2010) come the findings set out here.

The source made the active and inactive calls.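 The calls were made as follows: active = toxic dose over resistance-reversal dose ratio above 10, when the toxic dose is under 15 µM; inactive = the rest.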

In the test the test system is Igrov ABCG2 cells + mitoxantrone, trypan blue viability, 3 d. Briefly: ABCG2-mediated chemoresistance reversal and toxicity – Igrov cells, one SAR set, orthogonal assay for ABC transporter inhibitor project, SAR follow-up (AID 2830). The conditions noted are these: for CC50: measured here: toxicity without chemotherapeutic (TD50). The essentials:
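Assay system: Igrove cells with ABCG2. Incubation: 3-day compound exposure alongside mitoxantrone. Measured by: trypan blue counts by microscopy. Doses: test compound concentration range 1–100 µM.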

A word on the EC50: it is the concentration at which the effect is half-maximal. As usually defined, the CC50 is the concentration that lowers cell viability or growth by half.

On to `COc1ccc(/C=N/NC(=O)c2cccnc2)cc1CN1CCN(c2ccc(F)cc2)CC1`, for which the EC50 is 8.71 µM (inactive) and the CC50 was 15.4 µM.
In the same order, the values of `Cc1nc2cc(-c3cccc(F)c3)nn2c(N2CCN(C(=O)c3ccco3)CC2)c1C` are 0.419 µM and more than 100 µM.
In the same order, the values of `Cc1cc(C)c(C#N)c(SCc2c(F)cccc2[N+](=O)[O-])n1` are 18.3 µM (inactive) and more than 100 µM.
As to `COc1ccc(-c2nn(-c3ccccc3)cc2/C=C/C(=O)N2CCN(c3ccccn3)CC2)cc1`, the EC50 is 1.22 µM and the CC50 was more than 100 µM.
The like results for `CCCCn1c(O)c(N=Nc2ccccn2)c2ccccc21` were, in that order, 3.73 µM (inactive) and 7.62 µM.
The like results for `O=[N+]([O-])c1ccccc1-c1nc(-c2ccc(Br)o2)no1` were, in that order, 15.6 µM (inactive) and 23.2 µM.
In the same order, the values of `N#Cc1ccc(-c2ccc(OCC(=O)NCCc3ccccc3)cc2)cc1` are 4.73 µM and more than 100 µM.
Consider `CNc1nc2cc([N+](=O)[O-])c([N+](=O)[O-])cc2nc1NC`, for which the EC50 is 5.77 µM (inactive) and the CC50 stood at 7.32 µM.
In the same order, the values of `CCN(CC)P(=O)(Nc1cccc(C(F)(F)F)c1)c1ccc(N(C)C)cc1NC(=O)c1ccco1` (stereo not given) are 2.31 µM (inactive) and 19.8 µM.
In the same order, the values of `COC(=O)c1ccc(C(C(=O)NC2CCCCC2)N(Cc2ccccc2)C(=O)Cc2cccs2)cc1` (stereo not given) are 8.93 µM and more than 100 µM.
In the same order, the values of `CCOC(=O)c1cccc(NC(=O)c2cnc3ccccc3n2)c1` are 17.5 µM (inactive) and 67.8 µM.
For `CC1=NN(c2ccc([N+](=O)[O-])cc2)C(=O)/C1=C/N(C)C`, the EC50 was 54.4 µM (inactive) and the CC50 was 78.4 µM.
In the same order, the values of `O=[N+]([O-])c1ccc(Nc2nc(Cl)nc(NCCO)n2)cc1` are 55.5 µM (inactive) and more than 100 µM.
The like results for `CCCCN(C)C1=CC2=CC(=C(C#N)C#N)CCC2CC1` (stereo not given) were, in that order, 5.77 µM and 67.8 µM.
In the same order, the values of `CCOC(=O)c1c(NC(=O)CSc2ncccn2)sc2c1CCN(Cc1ccccc1)C2` are 0.117 µM (inactive) and 2.61 µM.
